According to ChEMBL document CHEMBL1121554, “Antimalarials. 12. Preparation of carbon isosteres of selected 4-pyridinemethanols as suppressive antimalarials” (1980):
The source made the active and inactive calls.

Key:
Mus musculus [1] = assay: Compound was evaluated for the antimalarial activity against Plasmodium berghei in mice (Mus musculus) at the dose 20 (mg/kg) administered subcutaneously; assay type: functional
Outline: (§1)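 P. berghei-infected mice, five per dose group; one subcutaneous dose given 72 h after infection. Read-out is the increase in mean survival time over infected controls, counted as active when the increase is at least 100%. Cures are mice alive out of five at 60 days post-infection. Testing was done at Rane Laboratories, University of Miami.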

Mus musculus [2] = assay: Compound was evaluated for the antimalarial activity against Plasmodium berghei in mice (Mus musculus) at the dose 40 (mg/kg) administered subcutaneously; assay type: functional; outline: as §1
Mus musculus [3] = assay: Compound was evaluated for the antimalarial activity against Plasmodium berghei in mice (Mus musculus) at the dose 80 (mg/kg) administered subcutaneously; (C) is the number of mice (Mus musculus) surviving out of five at 60 days post-infection; assay type: functional; outline: as §1
Mus musculus [4] = assay: Compound was evaluated for the antimalarial activity against Plasmodium berghei in mice (Mus musculus) at the dose 320 (mg/kg) administered subcutaneously; (C) is the number of mice (Mus musculus) surviving out of five at 60 days post-infection; assay type: functional; outline: as §1
Mus musculus [5] = assay: Compound was evaluated for the antimalarial activity against Plasmodium berghei in mice (Mus musculus) at the dose 160 (mg/kg) administered subcutaneously; (C) is the number of mice (Mus musculus) surviving out of five at 60 days post-infection; assay type: functional; outline: as §1
Mus musculus [6] = assay: Compound was evaluated for the antimalarial activity against Plasmodium berghei in mice (Mus musculus) at the dose 80 (mg/kg) administered subcutaneously; IA is defined as inactive.; assay type: functional, organism-based
Mus musculus [7] = assay: Compound was evaluated for the antimalarial activity against Plasmodium berghei in mice (Mus musculus) at the dose 40 (mg/kg) administered subcutaneously; (A) active; assay type: functional; outline: as §1
Mus musculus [8] = assay: Compound was evaluated for the antimalarial activity against Plasmodium berghei in mice (Mus musculus) at the dose 640 (mg/kg) administered subcutaneously; (C) is the number of mice (Mus musculus) surviving out of five at 60 days post-infection; assay type: functional; outline: as §1
Mus musculus [9] = assay: Compound was evaluated for the antimalarial activity against Plasmodium berghei in mice (Mus musculus) at the dose 20 (mg/kg) administered subcutaneously; (A) active; assay type: functional; outline: as §1
Mus musculus [10] = assay: Compound was evaluated for the antimalarial activity against Plasmodium berghei in mice (Mus musculus) at the dose 40 (mg/kg) administered subcutaneously; (C) is the number of mice (Mus musculus) surviving out of five at 60 days post-infection; assay type: functional; outline: as §1
Mus musculus [11] = assay: Compound was evaluated for the antimalarial activity against Plasmodium berghei in mice (Mus musculus) at the dose 160 (mg/kg) administered subcutaneously; (A) active; assay type: functional; outline: as §1
Mus musculus [12] = assay: Compound was evaluated for the antimalarial activity against Plasmodium berghei in mice (Mus musculus) at the dose 320 (mg/kg) administered subcutaneously; (A) active; assay type: functional; outline: as §1
Mus musculus [13] = assay: (§2) Compound was evaluated for the antimalarial activity against Plasmodium berghei in mice (Mus musculus) at the dose 80 (mg/kg) administered subcutaneously; assay type: functional; outline: as §1
Mus musculus [14] = assay: as §2; assay type: functional; remark: listed apart in the source
Mus musculus [15] = assay: Compound was evaluated for the antimalarial activity against Plasmodium berghei in mice (Mus musculus) at the dose 80 (mg/kg) administered subcutaneous; (A) active; assay type: functional; outline: as §1

SMILES: CCCCNCC(O)c1cc(-c2ccc(Cl)cc2)cc(-c2ccc(Cl)cc2)c1 (stereo unspecified)
- Delta MST (Mus musculus [1]): 0.5 days
- Delta MST (Mus musculus [2]): 1.3 days
- No. of cures (Mus musculus [3]): 3
- No. of cures (Mus musculus [4]): 5
- No. of cures (Mus musculus [5]): 5

SMILES: CCCCNCC(O)c1cc(/C=C/c2ccc(C(F)(F)F)cc2)cc(/C=C/c2ccc(C(F)(F)F)cc2)c1 (stereo unspecified)
- Delta MST (Mus musculus [6]): inactive

SMILES: CCCCN(CCCC)CC(O)c1cc(-c2ccc(Cl)cc2)nc(-c2ccc(Cl)cc2)c1 (stereo unspecified)
- Delta MST (Mus musculus [1]): 2.3 days
- Delta MST (Mus musculus [7]): 15.7 days
- No. of cures (Mus musculus [8]): 5
- No. of cures (Mus musculus [3]): 3
- No. of cures (Mus musculus [4]): 4
- No. of cures (Mus musculus [5]): 3

SMILES: CCCCNCC(O)c1cc(-c2ccc(Cl)cc2)nc(-c2ccc(Cl)cc2)c1 (stereo unspecified)
- Delta MST (Mus musculus [9]): 10.8 days
- No. of cures (Mus musculus [10]): 1
- No. of cures (Mus musculus [8]): 5
- No. of cures (Mus musculus [3]): 2
- No. of cures (Mus musculus [4]): 5
- No. of cures (Mus musculus [5]): 3

SMILES: CCCCNCC(O)c1cc(/C=C/c2ccc(C(F)(F)F)cc2)nc(/C=C/c2ccc(C(F)(F)F)cc2)c1 (stereo unspecified)
- Delta MST (Mus musculus [6]): inactive

SMILES: CCCCN(CCCC)CC(O)c1cc(-c2ccc(Cl)cc2)cc(-c2ccc(Cl)cc2)c1 (stereo unspecified)
- Delta MST (Mus musculus [11]): 9.7 days
- Delta MST (Mus musculus [1]): 0.3 days
- Delta MST (Mus musculus [12]): 13.9 days
- Delta MST (Mus musculus [2]): 0.5 days
- Delta MST (Mus musculus [13]): 4.1 days
- No. of cures (Mus musculus [8]): 5

SMILES: CCCCN(CCCC)CC(O)c1cc(/C=C/c2ccc(C(F)(F)F)cc2)nc(/C=C/c2ccc(C(F)(F)F)cc2)c1 (stereo unspecified)
- Delta MST (Mus musculus [1]): 0.2 days
- Delta MST (Mus musculus [2]): 2.9 days
- No. of cures (Mus musculus [8]): 5
- No. of cures (Mus musculus [14]): 2
- No. of cures (Mus musculus [4]): 5
- No. of cures (Mus musculus [5]): 5

SMILES: CCCCN(CCCC)CC(O)c1cc(/C=C/c2ccc(C(F)(F)F)cc2)cc(/C=C/c2ccc(C(F)(F)F)cc2)c1 (stereo unspecified)
- Delta MST (Mus musculus [1]): 0.5 days
- Delta MST (Mus musculus [2]): 0.5 days
- Delta MST (Mus musculus [15]): 8.1 days
- No. of cures (Mus musculus [4]): 5
- No. of cures (Mus musculus [5]): 5
